A short description of series [1]: Cytotoxicity against human BE(2)-C cells assessed as cell proliferation at 6.25 uM incubated overnight by XTT assay relative to control. The series is classed as cell-based. As to conditions: read-out: Activity. A general note: Tetrazolium assays rely on reduction of a dye to a coloured formazan, in cell work by metabolically active cells.
Series [2] concerns dengue virus type 2. The series can be described thus: Antiviral activity against eGFP-fused Dengue virus 2 infected in human BE(2)-C cells assessed as viral infection level by measuring intensity of eGFP emission from infected cells at 1.56 uM incubated for 24 hrs relative to control. The series is classed as functional. An outline of the steps: (§1)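 BE(2)C cells, in RPMI 1640 with 10% FBS, were infected with DENV-2-eGFP reporter virus (MOI 1) for 24 h with or without compound, using DMSO as solvent control. Cells were fixed in 4% paraformaldehyde and stained with Hoechst, then imaged by high-content analysis. eGFP intensity per cell number is given as % of solvent control. Values are means of 3 experiments.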

In series [3] the test system is dengue virus type 2. Kind of series: Antiviral activity against eGFP-fused Dengue virus 2 infected in human BE(2)-C cells assessed as viral infection level by measuring intensity of eGFP emission from infected cells at 3.13 uM incubated for 24 hrs relative to control. The series is classed as functional. In short, it runs like this: as §1
Series [4] has as its target Calcium/calmodulin-dependent protein kinase type II subunit alpha (Homo sapiens, UniProt Q9UQM7). Kind of series: Inhibition of human CaMKIIalpha using calmodulin and syntide-2 incubated for 15 mins by ELISA. (An ELISA detects its analyte on a solid surface through an enzyme-linked reagent.)

Active and inactive are the calls of the source. The calls are words filed in the database; no cut-off is given here.

Chain of Calcium/calmodulin-dependent protein kinase type II subunit alpha (Q9UQM7 whole entry): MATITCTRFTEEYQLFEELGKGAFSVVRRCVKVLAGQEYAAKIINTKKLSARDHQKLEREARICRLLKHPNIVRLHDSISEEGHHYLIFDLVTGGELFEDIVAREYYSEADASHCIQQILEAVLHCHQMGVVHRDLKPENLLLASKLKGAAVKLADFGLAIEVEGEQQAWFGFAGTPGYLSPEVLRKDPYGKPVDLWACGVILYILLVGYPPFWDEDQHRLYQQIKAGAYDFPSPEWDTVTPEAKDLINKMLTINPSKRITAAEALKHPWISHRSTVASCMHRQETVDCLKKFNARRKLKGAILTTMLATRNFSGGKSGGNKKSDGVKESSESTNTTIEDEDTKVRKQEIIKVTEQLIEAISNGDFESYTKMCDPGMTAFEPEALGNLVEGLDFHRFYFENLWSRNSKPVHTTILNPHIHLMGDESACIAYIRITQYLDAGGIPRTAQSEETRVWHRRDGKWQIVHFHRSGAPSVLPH

Consider `COc1ccc(S(=O)(=O)N(CCCC(=O)C2CCCCCC2)C2CCCCC2)cc1`, for which, in series [1], the viability at 6.25 µM is 97.5%. Further, the Activity is recorded as 85.7% with dengue virus type 2 [2] and 65.7% in the series on dengue virus type 2 [3].

As for `COc1ccc(S(=O)(=O)N(CCCC(C)=O)c2ccccc2)cc1`, the viability at 6.25 µM in series [1] came to 106%. In addition, the Activity in the series with dengue virus type 2 [2] was determined as 92.8%; with dengue virus type 2 [3], 100.8%.

Take `COc1ccc(S(=O)(=O)N(CCCC(=O)C2C3CC4CC(C3)CC2C4)c2ccccc2)cc1` (configuration not stated): the viability at 6.25 µM in series [1] amounted to 96.7%. The results for the Activity in the series with dengue virus type 2 [2] and in the series with dengue virus type 2 [3] were 57.3% and 51.1%, respectively.

On to `COc1ccc(S(=O)(=O)NCCCC(=O)c2ccc(F)cc2)cc1`, for which the viability at 6.25 µM in series [1] was 106%. Moreover, the inhibition result in series [4] is “Active”. Moreover, the Activity in the series on dengue virus type 2 [2] amounted to 110.1%; with dengue virus type 2 [3], 122.6%.

Regarding `COc1ccc(S(=O)(=O)N(CCCC(=O)C2CCC2)c2ccccc2)cc1`, in series [1], the viability at 6.25 µM was 93.9%. The Activity was found to be 42.8% in the series with dengue virus type 2 [2] and 33% in the series with dengue virus type 2 [3].

With `COc1ccc(S(=O)(=O)N(CCCC(=O)C2CCCCCC2)c2ccc(C3CCCCC3)cc2)cc1`, the figures for the Activity with dengue virus type 2 [2] and with dengue virus type 2 [3] were 36.1% and 13.8%, respectively.

Consider `COc1ccc(S(=O)(=O)N(CCCC(=O)C2CCCC2)c2ccccc2)cc1`, for which the Activity in the series on dengue virus type 2 [2] was determined as 34.6%; in the series with dengue virus type 2 [3], 25.1%.

In the case of `COc1ccc(S(=O)(=O)N(CCCC(O)c2ccc(F)cc2)c2ccccc2)cc1` (configuration not stated), the viability at 6.25 µM in series [1] stood at 76.3%. Besides, the inhibition result in series [4] was “Active”. The Activity in the series on dengue virus type 2 [2] is recorded as 59.4%; in the series with dengue virus type 2 [3], 48.5%.

What is called IC50 is the concentration that inhibits the measured activity by half. On to `CN([C@@H](Cc1ccc(OS(=O)(=O)c2cccc3cnccc23)cc1)C(=O)N1CCN(c2ccccc2)CC1)S(=O)(=O)c1cccc2cnccc12`, for which, in series [1], the viability at 6.25 µM turned out to be 65.7%. Further, the IC50 in series [4] was 1030 nM. The Activity with dengue virus type 2 [2] amounted to 33.5%; with dengue virus type 2 [3], 22.3%.

As for `COc1ccc(S(=O)(=O)N(CCCC(=O)C2CCCCC2)c2ccccc2)cc1`, in series [1], the viability at 6.25 µM came out at 107%. The Activity turned out to be 68.9% in the series on dengue virus type 2 [2] and 63.3% in the series on dengue virus type 2 [3].

For `COc1ccc(S(=O)(=O)N(CCCC(=O)C2CCCCCC2)c2ccc3c(c2)CCCC3)cc1`, the viability at 6.25 µM in series [1] was found to be 104%. The Activity in the series on dengue virus type 2 [2] is reported as 87.2%; in the series with dengue virus type 2 [3] it was 21.5%.

Consider `COc1ccc(S(=O)(=O)N(CCO)c2ccccc2CN(C)C/C=C/c2ccc(Cl)cc2)cc1`, for which the viability at 6.25 µM in series [1] amounted to 84.3%. Also, the Activity worked out at 30.5% in the series on dengue virus type 2 [2] and 14.5% in the series with dengue virus type 2 [3].

As to `COc1ccc(S(=O)(=O)N(CCCC(=O)c2ccc(F)cc2)c2ccccc2)cc1`, in series [1], the viability at 6.25 µM came to 56.1%. In addition, the Activity came to 55.9% in the series with dengue virus type 2 [2] and 39.3% in the series on dengue virus type 2 [3].

In the case of `Cc1ccc(S(=O)(=O)N(CCCC(=O)C2CCCCCC2)c2ccccc2)cc1`, the viability at 6.25 µM in series [1] is 99.5%. Also, the values for the Activity in the series with dengue virus type 2 [2] and in the series with dengue virus type 2 [3] were 93.9% and 76.9%, respectively.

For the compound `O=C(CCCN(c1ccccc1)S(=O)(=O)c1ccc(OC(F)(F)F)cc1)C1CCCC1`, in series [1], the viability at 6.25 µM stood at 92.4%. The Activity is 102.6% in the series on dengue virus type 2 [2] and 118.2% in the series with dengue virus type 2 [3].

Turning to `COc1ccc(S(=O)(=O)N(C)CCCC(=O)c2ccc(F)cc2)cc1`, the viability at 6.25 µM in series [1] was found to be 106%. In addition, the Activity in the series on dengue virus type 2 [2] was 100%; in the series on dengue virus type 2 [3], 100.9%.

On to `O=C(CCCN(c1ccccc1)S(=O)(=O)c1ccc(Oc2ccccc2)cc1)C1CCCCCC1`, for which the viability at 6.25 µM in series [1] amounted to 95.5%. The Activity with dengue virus type 2 [2] stood at 74.7%; in the series with dengue virus type 2 [3] it was 73.4%.
